Compounds with a hit are over-represented: about 2.5% of the library has one in this group of screens.
SENP8 block-1: SENP8 protease inhibitors, primary screen, biochemical, luminescence; Sentrin-specific protease 8 (Homo sapiens), Q96LD8; inhibition, % at 10 µM; purified SENP8, Z-RLRGG-aminoluciferin cleavage; hit rate 1.2% among 330,000; in the data active = inhibition above about 50%
SENP7 block: SENP7 protease inhibitors, primary screen, biochemical, luminescence, uHTS; hit rate 1.5% among 330,000; recombinant SENP7, Z-RLRGG-aminoluciferin luminescence, 40 min; Sentrin-specific protease 7 (Homo sapiens), Q9BQF6; inhibition, % at 5 µM;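 active = inhibition above about 50% at the single test dose, limit read from the data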;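 also: plate controls were DMSO with enzyme for no effect and no enzyme buffer wells for full effect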
SENP8 block-2: human SENP8 protease inhibitors, primary screen, biochemical, fluorescence, Nedd8 protein substrate, uHTS | Sentrin-specific protease 8 (Homo sapiens), Q96LD8 | recombinant SENP8 | inhibition, % at 20 µM | hit rate 0.64% among 360,000 | AID 602440, 2012; in the data active = inhibition mostly above about 40%, no sharp cut-off; inactive = mostly below about 27%
SENP1 FRET inh: human SENP1 catalytic domain inhibitors, primary screen, biochemical, FRET, uHTS | Sentrin-specific protease 1 (Homo sapiens), Q9P0U3 | recombinant SENP1 catalytic domain, CyPet-SUMO1-YPet FRET cleavage | inhibition, % at 10 µM | hit rate 0.21% among 360,000;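 active = inhibition at least 30% at 10 µM, raw YFP signal under a set limit, fluorescence ratio 0.5 to 1.5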;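 also: 0% = enzyme with DMSO and 100% = no enzyme wells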
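Test system: hSENP1 catalytic domain, recombinant; Amount: 20 pM final SENP1 enzyme; Medium: Tris pH 8 buffer plus EDTA, NaCl, BME, BSA, NP40, catalase; Schedule: 50 min enzyme reaction, room temperature, light-protected; Technique: FRET fluorescence in CFP and YFP emission channels; Controls: no-enzyme wells low, DMSO-plus-enzyme wells high control.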
SENP6 inh: SENP6 protease inhibitors, primary screen, biochemical, luminescence, uHTS. Recombinant SENP6 catalytic domain, aminoluciferin luminescence. Sentrin-specific protease 6 (Homo sapiens), Q9GZR1. inhibition, % at 10 µM. AID 2599, 2010. hit rate 1.8% among 330,000;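 active = inhibition above about 50% at the single tested dose, limit read from the data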;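 also: plate controls were DMSO wells with enzyme for no effect and DMSO wells lacking enzyme for full effect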
Target sequence (Q9GZR1 628-1112 limits assumed): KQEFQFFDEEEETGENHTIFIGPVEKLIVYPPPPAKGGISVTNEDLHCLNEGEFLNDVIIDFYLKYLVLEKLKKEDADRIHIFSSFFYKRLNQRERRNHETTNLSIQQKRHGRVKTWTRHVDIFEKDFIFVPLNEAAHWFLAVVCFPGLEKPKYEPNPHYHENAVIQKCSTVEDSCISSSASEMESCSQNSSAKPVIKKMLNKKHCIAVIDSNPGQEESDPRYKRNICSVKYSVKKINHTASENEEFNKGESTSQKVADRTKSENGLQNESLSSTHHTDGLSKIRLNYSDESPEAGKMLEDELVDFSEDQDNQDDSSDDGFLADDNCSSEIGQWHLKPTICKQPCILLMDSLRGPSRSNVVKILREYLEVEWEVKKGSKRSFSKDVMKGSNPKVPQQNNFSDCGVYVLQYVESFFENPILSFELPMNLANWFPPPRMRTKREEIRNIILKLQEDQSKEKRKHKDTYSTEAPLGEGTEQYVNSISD
SENP8 conf: SENP8 protease inhibitors, retest, confirmation, biochemical, luminescence, single concentration; hit rate 40% among 6,200; Recombinant SENP8, Z-RLRGG-aminoluciferin luminescence, 60 min; inhibition, % at 12.5 µM; AID 488912, 2010; shares compounds with SENP7 block;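 active = mean inhibition across replicates above about 50%, limit read from the data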
SENP6 confirm: SENP6 protease inhibitors, confirmation, biochemical, luminescence, single concentration; shares compounds with SENP7 block; recombinant SENP6, Z-RLRGG-aminoluciferin luminescence; inhibition, % at 12.5 µM; hit rate 58% among 6,200
SENP7 confirm: SENP7 protease inhibitors, retest, confirmation, biochemical, luminescence, single concentration; shares compounds with SENP7 block; recombinant SENP7, Z-RLRGG-aminoluciferin luminescence, 40 min; inhibition, % at 12.5 µM; hit rate 69% among 6,200
Casp3 SENP sel: caspase-3 protease inhibitors, confirmation, selectivity assay for SENP inhibitor project, biochemical, single concentration; shares compounds with SENP7 block; purified caspase-3, Z-DEVD-aminoluciferin luminescence, 60 min; inhibition, % at 12.5 µM; AID 488918, 2010; hit rate 60% among 6,200;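 active = mean inhibition above about 50%, limit read from the data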;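 also: plate controls were enzyme with DMSO for no effect and wells without caspase-3 for full effect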
Luc interf: interferes with luciferase luminescence in SENP counter-screen; Pre-incubated SENP8/Z-RLRGG-aminoluciferin, luciferase luminescence interference; inhibition, % at 12.5 µM; hit rate 39% among 6,200; shares compounds with SENP7 block;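 active = mean inhibition above about 50% when retested at one dose, limit read from the data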;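 also: plate controls were DMSO wells with completed reaction for no effect and substrate without enzyme for full effect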
* = called active by the depositor; i = inactive; / = not tested or not shown.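 The calls were made as follows, unless noted: active = mean inhibition above about 50% in the one-dose retest (limit read from the data); inactive = the rest.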

SMILES | SENP8 block-1 | SENP7 block | SENP8 block-2 | SENP1 FRET inh | SENP6 inh | SENP8 conf | SENP6 confirm | SENP7 confirm | Casp3 SENP sel | Luc interf
CCOC(=O)c1sc(=NC(=O)c2ccccc2)n(C)c1C | 34 | 54* | -192 | 0 | -30 | 18 | 14 | 15 | 12 | 4
N#C/C(=N\Nc1ccc(S(=O)(=O)N2CCOCC2)cc1)C(N)=S | 10 | 3 | 36 | 3 | -5 | / | / | / | / | /
CCOC(=O)C1CCCN(Cc2nc(CC3CC3)no2)C1 (centres undefined) | -8 | 0 | 16 | 2 | -30 | / | / | / | / | /
O=C(NCc1ccco1)c1cc([N+](=O)[O-])ccc1N1CCOCC1 | -1 | -12 | 18 | 2 | 95* | -6 | -5 | -5 | -5 | -5
CC(C)C(=O)N1CCN(c2ccccc2NC(=O)c2ccc(Br)o2)CC1 | 10 | 0 | 3 | -4 | 9 | / | / | / | / | /
Cc1ccc2nc(-c3ccc(NC(=O)CSCC(=O)O)cc3)sc2c1 | 65* | 32 | -413 | -5 | 82* | -6 | 66* | 88* | 55* | 68*
CCOC(=O)C1CCN(c2c(NCCCN(CC)c3ccccc3)c(=O)c2=O)CC1 | -3 | -5 | 8 | 0 | 0 | / | / | / | / | /
COc1ccccc1NC(=S)NNC(=O)c1ccc(Cl)cc1Cl | 47 | 54* | 3 | 3 | 72* | 23 | 18 | 5 | 1 | 22
COc1cccc(NC(=O)c2ccc3c(c2)OCCO3)c1 | 94* | 97* | 11 | 1 | 94* | 97* | 98* | 102* | 97* | 96*
O=C(O)c1cccc(N/N=C/c2cccc3ccccc23)c1 | 95* | 55* | -35 | -32 | 97* | 100* | 100* | 103* | 94* | 99*
CC1CN(CC(=O)NCc2ccc(Cl)cc2)CC(C)O1 (centres undefined) | -1 | 0 | 12 | 1 | 5 | / | / | / | / | /
O=C(O)CSCC(=O)Nc1ccc(-c2nc3ccccc3s2)cc1 | 92* | 92* | -439 | -22 | 94* | 96* | 96* | 101* | 96* | 96*
CC1(c2ccc(Cl)cc2)NC(=O)N(CN2CCOCC2)C1=O (centres undefined) | 8 | 3 | 9 | 0 | -35 | / | / | / | / | /
Cc1ccc2sc(-c3ccc(NC(=O)/C=C\C(=O)O)cc3)nc2c1 | 55* | 18 | -453 | -68 | 72* | -13 | 4 | 6 | 9 | 15
Cc1oc(-c2nc3ccccc3n2C)cc1C(=O)c1ccccc1 | 85* | 47 | -58 | -11 | 94* | 94* | 94* | 101* | 94* | 93*
c1ccc(-c2nnc(-c3ccccc3)o2)cc1 | 79* | 92* | 12 | 2 | 87* | 72* | 82* | 96* | 88* | 66*
COc1cc(C#Cc2ccc3cc(CCO)oc(=O)c3c2)cc(OC)c1 | 80* | 85* | i | 0 | 84* | 81* | 83* | 95* | 61* | 65*
Cc1cccc(N2CCN(C(=S)Nc3ccc4nc5n(c(=O)c4c3)CCCCC5)CC2)c1C | -2 | 4 | -69 | 1 | -18 | / | / | / | / | /
O=C(O)c1ccc(SCc2ccccc2)nc1 | 56* | -1 | 9 | 2 | 76* | 7 | 72* | 92* | 91* | 80*
O=C(CCCN1C(=O)/C(=C\c2ccccc2)SC1=S)Nc1cccc(C(=O)O)c1 | 38 | 0 | 24 | 2 | 63* | 43 | 48 | 37 | 24 | 6
